Test results reported in ChEMBL document CHEMBL1126715, “Synthesis and tissue distribution of (m-[125I]iodobenzyl)trozamicol ([125I]MIBT): potential radioligand for mapping central cholinergic innervation” (J Med Chem, 1993).

Experiments:
[1] = organism: Rattus norvegicus; assay: Tissue distribution in rat lung after 60 minutes (n=3); assay type: ADME, organism-based; settings: in vivo, 1 h
In short: (§1)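 Male Wistar rats (200-350 g) under ether anesthesia; radiotracer (3-5 μCi in 0.1 mL 50% aqueous ethanol) given iv. At 5, 30, 60 and 180 min, blood was drawn by cardiac puncture and animals were killed by cardiectomy. Organs were weighed and γ-counted against a 1:100 dilution of the injected dose. Results are given as % injected dose/g tissue; ratios are taken between tissue levels.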

[2] = organism: Rattus norvegicus; assay: Tissue distribution in rrat heart after 60 minutes (n=3); assay type: ADME, organism-based; settings: in vivo, 1 h; in short: as §1
[3] = organism: Rattus norvegicus; assay: Effect of vesamicol on the accumulation in rat heart in group 1 […]; assay type: ADME, organism-based; settings: in vivo
In short: (§2)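 Male Wistar rats (n = 4/group) given iv vehicle (100 μL 50% aqueous EtOH) or dl-vesamicol (1.01 μmol/kg); 15 min later iv radiotracer (2.0 μCi in 100 μL 50% aqueous EtOH); killed 30 min post-tracer. Blood by cardiac puncture, organs weighed and γ-counted vs 1:100 injected-dose dilution; % dose/g tissue (range); tissue/blood ratios.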

[4] = organism: Rattus norvegicus; assay: Tissue distribution in rat muscle after 180 minutes (n=3); assay type: ADME, organism-based; settings: in vivo, 3 h; in short: as §1
[5] = organism: Rattus norvegicus; assay: Tissue distribution in rat thyroid after 60 minutes (n=3); assay type: ADME, organism-based, Thyroid gland; settings: in vivo, 1 h; in short: as §1
[6] = organism: Rattus norvegicus; assay: Effect of vesamicol on the accumulation in rat gonads in group 2 (n=3); assay type: ADME, organism-based; settings: in vivo; in short: as §2
[7] = organism: Rattus norvegicus; assay: Tissue distribution in rat brain after 5 minutes (n=3); assay type: ADME, organism-based; settings: in vivo; in short: as §1
[8] = organism: Rattus norvegicus; assay: Effect of vesamicol on the accumulation in rat liver in group 2 (n=3); assay type: ADME, organism-based; settings: in vivo
[9] = organism: Rattus norvegicus; assay: Tissue distribution in rat brain after 180 minutes (n=3); assay type: ADME, organism-based; settings: in vivo, 3 h
In short: (§3)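 Male Wistar rats (200-350 g) under ether, iv [125I]tracer (3-5 μCi in 0.1 mL 50% aqueous EtOH). At 5, 30, 60 or 180 min, blood taken by cardiac puncture and the rat killed by cardiectomy. Organs weighed and γ-counted against 1:100 dilutions of the injected dose; results in % injected dose/g, with range.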

[10] = organism: Rattus norvegicus; assay: Tissue distribution in rat blood after 5 minutes (n=3); assay type: ADME, organism-based; settings: in vivo; in short: as §1
[11] = organism: Rattus norvegicus; assay: Ratio of tissue distribution between rat brain and blood after 60 min; assay type: ADME, organism-based; settings: 1 h; in short: as §1
[12] = organism: Rattus norvegicus; assay: Ratio of tissue distribution between rat heart and blood after 5 min; assay type: ADME, organism-based; settings: other tissue, 5 min; in short: as §1
[13] = organism: Rattus norvegicus; assay: Tissue distribution in rat heart after 180 minutes (n=3); assay type: ADME, organism-based; settings: in vivo, 3 h; in short: as §1
[14] = organism: Rattus norvegicus; assay: Effect of vesamicol on the accumulation in rat muscle in group 1 (n=3); assay type: ADME, organism-based, Muscle tissue; settings: in vivo; in short: as §2
[15] = organism: Rattus norvegicus; assay: Tissue distribution in rat brain after 30 minutes (n=3); assay type: ADME, organism-based; settings: in vivo, 0.5 h; in short: as §1
[16] = Ratio of effect of vesamicol on the accumulation between rat brain and blood in group 1; assay type: ADME, organism-based; in short: as §2
[17] = organism: Rattus norvegicus; assay: Tissue distribution in rat lung after 180 minutes (n=3); assay type: ADME, organism-based; settings: in vivo, 3 h; in short: as §3
[18] = organism: Rattus norvegicus; assay: Tissue distribution in rat spleen after 30 minutes (n=3); assay type: ADME, organism-based; settings: in vivo, 0.5 h; in short: as §1
[19] = organism: Rattus norvegicus; assay: Effect of vesamicol on the accumulation in rat thyroid in group 1 (n=3); assay type: ADME, organism-based, Thyroid gland; settings: in vivo; in short: as §2
[20] = organism: Rattus norvegicus; assay: Tissue distribution in rat spleen after 60 minutes (n=3); assay type: ADME, organism-based; settings: in vivo, 1 h; in short: as §1
[21] = organism: Rattus norvegicus; assay: Tissue distribution in rat muscle after 60 minutes (n=3); assay type: ADME, organism-based; settings: in vivo, 1 h; in short: as §3
[22] = organism: Rattus norvegicus; assay: Tissue distribution in rat muscle after 30 minutes (n=3); assay type: ADME, organism-based; settings: in vivo, 0.5 h; in short: as §3
[23] = organism: Rattus norvegicus; assay: Effect of vesamicol on the accumulation in rat blood in group 1 (n=3); assay type: ADME, organism-based; settings: in vivo
[24] = organism: Rattus norvegicus; assay: Effect of vesamicol on the accumulation in rat thyroid in group 2 (n=3); assay type: ADME, organism-based, Thyroid gland; settings: in vivo; in short: as §2
[25] = organism: Rattus norvegicus; assay: Tissue distribution in rat kidney after 30 minutes (n=3); assay type: ADME, organism-based; settings: in vivo, 0.5 h; in short: as §1
[26] = organism: Rattus norvegicus; assay: Effect of vesamicol on the accumulation in rat kidney in group 1 (n=3); assay type: ADME, organism-based; settings: in vivo
[27] = organism: Rattus norvegicus; assay: Tissue distribution in rat lung after 30 minutes (n=3); assay type: ADME, organism-based; settings: in vivo, 0.5 h; in short: as §1
[28] = organism: Rattus norvegicus; assay: Ratio of tissue distribution between rat brain and blood after 30 min; assay type: ADME, organism-based; settings: 0.5 h
In short: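 Male Wistar rats (200-350 g) under ether anesthesia, iv radiotracer (3-5 μCi in 0.1 mL 50% aqueous ethanol). At 5, 30, 60, 180 min blood taken by cardiac puncture, animal killed by cardiectomy; organs weighed, γ-counted against 1:100 injected-dose dilution; % injected dose/g tissue; brain/blood ratio.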

[29] = organism: Rattus norvegicus; assay: Tissue distribution in rat heart after 30 minutes (n=3); assay type: ADME, organism-based; settings: in vivo, 0.5 h; in short: as §3
[30] = organism: Rattus norvegicus; assay: Tissue distribution in rat muscle after 5 minutes (n=3); assay type: ADME, organism-based; settings: in vivo; in short: as §1
[31] = organism: Rattus norvegicus; assay: Effect of vesamicol on the accumulation in rat spleen in group 2 (n=3); assay type: ADME, organism-based; settings: in vivo; in short: as §2
[32] = organism: Rattus norvegicus; assay: Tissue distribution in rat thyroid after 5 minutes (n=3); assay type: ADME, organism-based, Thyroid gland; settings: in vivo; in short: as §3
[33] = organism: Rattus norvegicus; assay: Tissue distribution in rat liver after 30 minutes (n=3); assay type: ADME, organism-based; settings: in vivo, 0.5 h; in short: as §1
[34] = organism: Rattus norvegicus; assay: Tissue distribution in rat blood after 30 minutes (n=3); assay type: ADME, organism-based; settings: in vivo, 0.5 h; in short: as §1
[35] = organism: Rattus norvegicus; assay: Tissue distribution in rat liver after 5 minutes (n=3); assay type: ADME, organism-based; settings: in vivo; in short: as §3

Structure (SMILES): O[C@@H]1CCN(Cc2cccc([125I])c2)C[C@H]1N1CCC(c2ccccc2)CC1 (stereo in doubt; (-))
- Dose/g [1]: 2.41%
- Dose/g [2]: 0.58%
- Dose/g [3]: 0.59%
- Dose/g [4]: 0.27%
- Dose/g [5]: 5.87%
- Dose/g [6]: 0.16%
- Dose/g [7]: 0.92%
- Dose/g [8]: 1.89%
- Dose/g [9]: 0.92%
- Dose/g [10]: 0.22%
- Ratio [11]: 8.51
- Ratio [12]: 6.07
- Dose/g [13]: 0.5%
- Dose/g [14]: 0.18%
- Dose/g [15]: 0.99%
- Kp [16]: 6.45
- Dose/g [17]: 2.01%
- Dose/g [18]: 1.24%
- Dose/g [19]: 2.62%
- Dose/g [20]: 1.17%
- Dose/g [21]: 0.28%
- Dose/g [22]: 0.3%
- Dose/g [23]: 0.11%
- Dose/g [24]: 4.56%
- Dose/g [25]: 3.53%
- Dose/g [26]: 2.45%
- Dose/g [27]: 3.21%
- Ratio [28]: 9.06
- Dose/g [29]: 0.75%
- Dose/g [30]: 0.46%
- Dose/g [31]: 0.8%
- Dose/g [32]: 2.67%
- Dose/g [33]: 2.35%
- Dose/g [34]: 0.11%
- Dose/g [35]: 2.07%
